Source: PubChem
Sampled rows, rich in hits. Any-hit rate of the full collection: about 3.1%.
OX1R antag-1: human HCRTR1 antagonism | AID 434989 | inhibition, % at 5 µM | 0.43% of 330,000 active | O43613 | CHO/OX1R cells, Fluo-8 calcium fluorescence, orexin A;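 active = inhibition above its plate's threshold, mean inhibition of all tested compounds on the plate plus 3 SD, cut at about 37% in these data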;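 also: 0% = orexin A challenge wells and 100% = SB-334867-A antagonist wells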
Target sequence (O43613 whole entry, looked up): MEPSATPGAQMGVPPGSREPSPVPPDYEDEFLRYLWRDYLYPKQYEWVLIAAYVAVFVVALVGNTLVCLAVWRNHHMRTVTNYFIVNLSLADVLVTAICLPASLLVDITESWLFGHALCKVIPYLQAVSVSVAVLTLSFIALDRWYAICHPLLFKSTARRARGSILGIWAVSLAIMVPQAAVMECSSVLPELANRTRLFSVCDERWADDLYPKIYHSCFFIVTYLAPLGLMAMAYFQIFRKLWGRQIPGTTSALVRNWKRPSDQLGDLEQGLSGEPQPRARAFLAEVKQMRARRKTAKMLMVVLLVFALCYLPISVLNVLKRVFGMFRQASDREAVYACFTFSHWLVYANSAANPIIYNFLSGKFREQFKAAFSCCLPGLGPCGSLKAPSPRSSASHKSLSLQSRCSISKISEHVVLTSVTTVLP
GPR7 antagonist: blocks human GPR7 receptor signaling. P48145. 1.1% of 290,000 active. AID 1861. GPR7-expressing cells, fluorescence antagonist assay. inhibition, % at 4.4 µM; in the data active = inhibition above about 16%, passing the limit was not always enough;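 also: cells stimulated with the agonist NPW; 0% = agonist with vehicle and 100% = vehicle without agonist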
GalR3 antagonist: antagonists of human GalR3; O60755; HEK293 GalR3-CNG cAMP membrane potential fluorescence; galR3 body fused to GalR1 C-terminus; inhibition, % at 3 µM; 0.44% of 360,000 active; AID 651719;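 active = inhibition above the screen-wide average plus 3 SD, cut at about 13% in these data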;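 also: forskolin and galanin both at EC90 stimulate the cells; cAMP rise reported by CNG channel membrane potential dye signal; 0% = forskolin plus galanin with DMSO and 100% = forskolin alone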
CHO parental Ca: counter-screen for OX1R antagonists: effect in parental CHO cells; parental CHO-K1, ATP-induced calcium, Fluo-8 fluorescence; inhibition, % at 5.6 µM; 0.63% of 330,000 active;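 active = inhibition above that plate's mean sample inhibition plus 3 SD, cut at about 26% in these data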;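 also: 0% = ATP-challenged DMSO wells and 100% = DMSO wells without ATP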
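Material – parental CHO cells · Reagent – ATP stimulus · Compound – single nominal dose of 5.6 µM per compound · Detection – Fluo-8 fluorescence · Read-out basis – percent inhibition of calcium signal · Controls – ATP-challenged DMSO wells low, unchallenged DMSO wells high · Repeats – no replicates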
OX1R antag-2: antagonists of human orexin 1 receptor (OX1R); O43613; OX1R-expressing cells, FRET antagonist read-out; inhibition, % at 6.6 µM; 1.8% of 330,000 active; AID 485270; in the data active = inhibition mostly above about 38%, no sharp cut-off; inactive = mostly below about 40%;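 also: 0% = agonist challenge alone and 100% = reference antagonist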
OX1R Fluo8 conf: OX1R (human) antagonism, confirmed; inhibition, % at 5 µM; CHO/OX1R cells, orexin A calcium Fluo-8 fluorescence; 38% of 1,100 active; shares compounds with OX1R antag-1; in the data active = inhibition above about 29%;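 also: 0% = agonist challenge alone and 100% = reference antagonist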
CHO Ca counter: signal in parental CHO cells, OX1R antagonist counter-screen; shares compounds with OX1R antag-1; parental CHO-K1, ATP-induced calcium, Fluo-8 fluorescence; 9.3% of 1,100 active; AID 492965; inhibition, % at 5.6 µM;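 active = inhibition above a per-plate limit, the mean inhibition of that plate's test compounds plus 3 SD, cut at about 25% in these data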;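 also: 0% = ATP challenge with DMSO and 100% = DMSO without ATP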
OX1R HTRF confirm: OX1R (human) antagonism, HTRF confirmed; shares compounds with OX1R antag-2; OX1R-expressing cells, HTRF antagonist assay; inhibition, % at 6.6 µM; 49% of 1,800 active; AID 492964; in the data active = inhibition above about 55%;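 also: CHO cells expressing OX1R stimulated with orexin A at about EC80; 0% = agonist challenge alone and 100% = reference antagonist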
CHO-K1 HTRF cnt: counter-screen for OX1R antagonists: effect in parental CHO-K1 cells; shares compounds with OX1R antag-2; HTRF counterscreen; inhibition, % at 6.6 µM; 48% of 1,800 active; AID 493232; in the data active = inhibition above about 17%;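 also: 0% = agonist challenge with vehicle and 100% = vehicle alone without agonist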
Starred values were filed as active, the others as inactive; / = no result given.

SMILES	OX1R antag-1	GPR7 antagonist	GalR3 antagonist	CHO parental Ca	OX1R antag-2	OX1R Fluo8 conf	CHO Ca counter	OX1R HTRF confirm	CHO-K1 HTRF cnt
Cc1ccc(CNC(=O)CSc2ccc(-c3ccccn3)nn2)cc1	-5	-5	4	-2	9	/	/	/	/
Cc1cc(NC(=O)CCCSc2nc(-c3ccco3)cc(C(F)(F)F)n2)no1	-21	-8	5	-13	14	/	/	/	/
CCC(Sc1nc2cc(OC)c(OC)cc2c(=O)n1CCc1ccc(OC)c(OC)c1)C(=O)NCCOC (centres undefined)	-32	-13	2	-10	19	/	/	/	/
Cc1cc(C)nc(NC(=O)/C=C/c2ccccc2Cl)c1	-7	-7	-1	-22	48	/	/	/	/
COc1ccc(C(=O)OCC(=O)N2CCN(S(=O)(=O)c3ccc(C)cc3)CC2)cc1[N+](=O)[O-]	/	/	-3	/	/	/	/	/	/
Cn1c(CNc2nc(-c3ccccc3)cs2)nnc1SCC(=O)N1CCc2ccccc21	47*	-6	-1	-14	80*	22	-11	55	2
CCOC(=O)C1CCN(c2ccc([N+](=O)[O-])cc2S(=O)(=O)N2CCOCC2)CC1	-21	3	-9	-4	31	/	/	/	/
O=[N+]([O-])c1ccc(-c2cnc(SC(c3ccccc3)c3ccccc3)[nH]2)cc1	37	18	-5	17	54*	18	12	68*	12
Cc1ccnc2ccc(-c3nc4ccccc4o3)cc12	41*	-12	-5	-25	92*	48*	-18	94*	10
CCCOc1ncnc2c1[nH]c1ccccc12	-11	-6	-3	1	31	/	/	/	/
Cc1cc(C)c2nc(NC(=O)CN3C(=O)NC4(CCCC4)C3=O)sc2c1	30	/	-3	-12	69*	18	-3	52	0
O=C(CCNC(=O)c1ccco1)NCCN1C(=O)S/C(=C\c2ccc(F)cc2)C1=O	45*	/	-2	-12	47*	19	3	90*	24*
CC(NCC(=O)Nc1ccccc1C(=O)NC1CC1)c1ccc(F)cc1F (centres undefined)	57*	/	-2	-16	68*	44*	-7	87*	2
Cc1[nH]c2ccccc2c1C(=O)CSc1nc2ccccc2[nH]1	54*	-2	-6	-13	80*	38*	-2	91*	2
CCOc1cc(C)nc(N2CCC(C(=O)NCC3CCCO3)CC2)n1 (centres undefined)	/	/	-5	/	/	/	/	/	/
COc1ccc(Cc2nc(-c3ccc(Br)cc3)no2)cc1	-11	-1	-3	-5	17	/	/	/	/
CC(C)N1C(=O)CSC1c1ccc(Br)cc1 (centres undefined)	-17	-3	-6	-15	5	/	/	/	/
COc1cc(OC)c(-c2nc3ccccc3s2)cc1OC	54*	-14	-7	-10	94*	36*	-6	93*	10
Cc1occc1-c1nnc(SCC(=O)NCCc2ccccc2)n1C(C)c1ccccc1 (centres undefined)	64*	-1	-5	-31	83*	30*	-8	77*	-4
O=S1(=O)C[C@H](N2CCN(CC3CC3)CC2)[C@@H](COCc2ccccc2)N1	/	/	-3	/	/	/	/	/	/
CCOC(=O)c1sc(N)nc1C(C)(C)C	41	1	-7	-10	20	-2	1	/	/
O=c1[nH]c2ccc(S(=O)(=O)NCCO)cc2[nH]1	-16	3	-5	-9	13	/	/	/	/
CC(=O)N/N=C(\C)c1cccc(NC(=O)c2cccs2)c1	-9	-9	1	9	17	/	/	/	/
S=c1[nH]nc(-c2cc(-c3ccccc3)n[nH]2)n1/N=C/c1cccs1	53*	-12	9	-9	88*	27	3	62*	4
Cc1cc(NC(=O)CSc2nc(-c3cccs3)nc3ccccc23)no1	45*	/	-2	0	62*	16	-16	82*	-5
SMILES	OX1R antag-1	GPR7 antagonist	GalR3 antagonist	CHO parental Ca	OX1R antag-2	OX1R Fluo8 conf	CHO Ca counter	OX1R HTRF confirm	CHO-K1 HTRF cnt
COc1ccc(CN2C(=NC(=O)CCc3ccccc3)SC3CS(=O)(=O)CC32)cc1 (centres undefined)	-17	-7	-2	-3	4	/	/	/	/
CC(C)NC(=O)C1(C)CCCN1C(=O)c1ccc2c(c1)C(C)(C)CCC2(C)C (centres undefined)	/	/	4	/	/	/	/	/	/
NNC(=O)c1cc2sccc2s1	91*	-7	-4	-27	87*	1	18	22	4
N#CC1(C#N)[C@@H](C(=O)C23CC4CC(CC(C4)C2)C3)C12CCOCC2	6	-12	-2	-1	6	/	/	/	/
c1ccc(Nc2nc(NCc3ccco3)c3ccccc3n2)cc1	31	-9	4	18	16	15	15	/	/
CCCCNC(=O)[C@@H]1CC=C[C@@H]2CCN(Cc3ccc(Cl)c(Cl)c3)C(=O)[C@@H]21	47*	/	-2	-11	91*	28	-4	75*	-2
O=C(Nc1cccc(S(=O)(=O)NCc2ccco2)c1)c1cc(-c2ccc(F)cc2)nc2ccccc12	56*	-2	-3	12	65*	29*	-12	49	6
Cc1cc2nc(-c3cccnc3SCC(=O)NCc3ccco3)[nH]c2cc1C	26	7	1	-14	14	-3	-3	/	/
CC(=O)Nc1cccc(-c2nc3ccccc3s2)c1	26	-6	-1	-24	76*	6	-7	54	1
CCn1c(SCC(=O)Nc2nc(-c3ccccc3)cs2)nnc1-c1ccccc1O	79*	0	-7	0	86*	-8	-20	86*	-11
CCN(CC)c1ccc2c(c1)OC(N)=C(C#N)C2c1cccnc1 (centres undefined)	29	9	4	20	16	8	10	/	/
CC(=O)Nc1ccc(S(=O)(=O)NCc2nc(-c3ccc(C)cc3)no2)cc1	-13	-16	0	-18	14	/	/	/	/
COc1cc(/C=C2\SC(=S)N(NS(=O)(=O)c3ccc(C)cc3)C2=O)ccc1O	-2	-19	-2	-3	61	/	/	/	/
COc1ccc(CNC(=O)CCNS(=O)(=O)c2cccc3nsnc23)cc1	-15	-12	-1	-6	46	/	/	/	/
COc1cccc2sc3cc(C#CC4(O)CCCCC4)ccc3c(=O)c12	87*	/	-4	-4	80*	55*	-13	87*	15
